From ChEMBL document CHEMBL1944523, “Benzimidazolones: a new class of selective peroxisome proliferator-activated receptor γ (PPARγ) modulators” (J Med Chem, 2011)

Experiments:
[1] = target: T1, Peroxisome proliferator-activated receptor gamma (Homo sapiens, UniProt P37231); assay: Binding affinity to human PPARgamma by scintillation proximity assay
T1 sequence (P37231 whole entry): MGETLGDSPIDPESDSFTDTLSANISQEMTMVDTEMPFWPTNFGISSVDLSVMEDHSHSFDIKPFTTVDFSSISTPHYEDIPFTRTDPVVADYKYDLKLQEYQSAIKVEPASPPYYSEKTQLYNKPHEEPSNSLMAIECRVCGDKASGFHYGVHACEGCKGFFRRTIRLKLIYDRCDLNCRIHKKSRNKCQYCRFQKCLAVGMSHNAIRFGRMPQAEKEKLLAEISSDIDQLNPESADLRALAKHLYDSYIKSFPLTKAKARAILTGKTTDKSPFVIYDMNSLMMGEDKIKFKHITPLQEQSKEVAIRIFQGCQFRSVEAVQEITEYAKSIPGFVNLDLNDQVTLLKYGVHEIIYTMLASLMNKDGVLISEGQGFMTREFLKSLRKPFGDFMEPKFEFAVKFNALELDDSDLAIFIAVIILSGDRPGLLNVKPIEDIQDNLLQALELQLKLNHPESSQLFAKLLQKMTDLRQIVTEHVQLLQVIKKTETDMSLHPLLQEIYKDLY
Outline: (§1)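 Scintillation proximity binding assay on PPAR receptors giving IC50; mean of three determinations.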

[2] = target: T1, Peroxisome proliferator-activated receptor gamma; assay: Agonist activity at human PPARgamma expressed in COS-1 cells co-expressing with Gal4 by transactivation assay; format: functional, cell-based
Outline: (§2)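 GAL4-PPAR chimeric receptor transactivation in transiently co-transfected COS-1 cells with a GAL4-responsive reporter; potency as EC50 and maximum activation expressed relative to rosiglitazone; triplicate, mean reported.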

[3] = target: T2, Peroxisome proliferator-activated receptor gamma (Homo sapiens) (UniProt P37231); assay: Agonist activity at human PPARgamma expressed in COS-1 cells co-expressing with Gal4 by transactivation assay relative to rosiglitazone; format: functional, cell-based; outline: as §2
T2 sequence (whole entry): T1 sequence (P37231 whole entry)

[4] = target: T3, Peroxisome proliferator-activated receptor alpha (Homo sapiens, UniProt Q07869); assay: Binding affinity to human PPARalpha expressed in COS-1 by scintillation proximity assay; outline: as §1
T3 sequence (Q07869 whole entry): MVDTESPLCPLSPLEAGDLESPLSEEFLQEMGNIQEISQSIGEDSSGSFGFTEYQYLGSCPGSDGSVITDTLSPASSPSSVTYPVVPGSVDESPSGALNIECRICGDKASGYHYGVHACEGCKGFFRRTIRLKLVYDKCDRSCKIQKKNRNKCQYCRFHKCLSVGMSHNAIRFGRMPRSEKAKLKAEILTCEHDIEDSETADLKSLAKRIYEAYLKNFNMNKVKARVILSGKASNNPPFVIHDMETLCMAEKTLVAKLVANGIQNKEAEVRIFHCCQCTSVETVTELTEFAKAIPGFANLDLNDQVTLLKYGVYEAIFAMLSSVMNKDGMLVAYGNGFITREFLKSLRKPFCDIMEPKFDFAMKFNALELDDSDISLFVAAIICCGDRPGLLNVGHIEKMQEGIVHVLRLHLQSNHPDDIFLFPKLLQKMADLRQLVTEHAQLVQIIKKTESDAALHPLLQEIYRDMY

[5] = target: T4, Peroxisome proliferator-activated receptor delta (Homo sapiens, UniProt Q03181); assay: Binding affinity to PPARdelta by scintillation proximity assay; outline: as §1
T4 sequence (Q03181 whole entry): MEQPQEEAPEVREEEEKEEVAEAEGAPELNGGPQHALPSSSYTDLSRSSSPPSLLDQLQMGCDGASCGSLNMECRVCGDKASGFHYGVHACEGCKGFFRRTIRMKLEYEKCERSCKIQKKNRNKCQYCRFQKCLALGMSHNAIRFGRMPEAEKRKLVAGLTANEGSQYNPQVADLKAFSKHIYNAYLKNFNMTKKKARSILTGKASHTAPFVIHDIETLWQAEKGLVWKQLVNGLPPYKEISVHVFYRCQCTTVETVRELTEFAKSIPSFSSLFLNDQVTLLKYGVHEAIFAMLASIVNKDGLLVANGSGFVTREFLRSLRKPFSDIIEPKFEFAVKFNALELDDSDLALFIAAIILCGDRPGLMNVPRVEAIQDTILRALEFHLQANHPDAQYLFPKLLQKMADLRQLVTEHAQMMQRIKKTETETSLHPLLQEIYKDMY

[6] = target: T1, Peroxisome proliferator-activated receptor gamma; assay: Partial agonist activity at human PPARgamma LBD assessed as activation of CBP1-453 by HTRF assay; format: functional
[7] = target: T1, Peroxisome proliferator-activated receptor gamma; assay: Partial agonist activity at human PPARgamma LBD assessed as activation of PGC1 by HTRF assay; format: functional
[8] = target: T1, Peroxisome proliferator-activated receptor gamma; assay: Partial agonist activity at human PPARgamma LBD assessed as activation of Src-1 by HTRF assay; format: functional
[9] = target: T1, Peroxisome proliferator-activated receptor gamma; assay: Partial agonist activity at human PPARgamma LBD assessed as activation of PBP by HTRF assay; format: functional
Rattus norvegicus [10] = assay: Dose normalized AUC in rat at 2 mg/kg, po by LC-MS/MS analysis; format: ADME, organism-based; parameters: dose 2 mg/kg, route oral; conditions: in vivo
Outline: (§3)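 Rat pharmacokinetics: 2 mpk oral in 5% methylcellulose, 0.5 mpk iv in ethanol/PEG400/water (1/4/5). Blood sampled at set intervals; plasma acidified with 0.5 M formate buffer pH 3.0, acetonitrile-precipitated, quantified by LC−MS−MS against spiked control-plasma calibration curves.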

Rattus norvegicus [11] = assay: Plasma clearance in rat at 0.5 mg/kg, iv and 2 mg/kg, po by LC-MS/MS analysis; format: ADME, organism-based; conditions: in vivo; outline: as §3
[12] = Half life in rat at 0.5 mg/kg, iv and 2 mg/kg, po by LC-MS/MS analysis; format: ADME, organism-based; conditions: in vivo; outline: as §3
[13] = Oral bioavailability in rat at 2 mg/kg by LC-MS/MS analysis; format: ADME, organism-based; conditions: in vivo; outline: as §3
Mus musculus = assay: Antidiabetic activity in db/db C57BLKS/J-m +/+ Leprdb mouse assessed as reduction of glucose level at 30 mg/kg, po qd for 10 days measured on 11 relative to control; format: functional; parameters: scale not given: the % may be the effect or the level left
Outline: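 Male db/db (C57BLKS/J-m +/+Leprdb) mice, 12−13 weeks old, seven per group, chow and water freely available; once-daily oral gavage in 0.25% methylcellulose vehicle for 11 days. Tail blood drawn just before next dose on days 0, 4, 7 and 11 for plasma glucose. Value is percent correction versus vehicle control; mean of n = 7; rosiglitazone 10 mpk positive control.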

Compound	IC50 [1] [nM]	EC50 [2] [nM]	Emax [3] [%]	IC50 [4] [nM]	IC50 [5] [nM]	other results
Cc1cccc2c(-n3c(=O)n(Cc4ccc(Cl)c(O[C@H](C)C(=O)O)c4)c4cc(C(F)(F)F)ccc43)noc12	9.2	4.1	25	> 50000	> 50000	
Cc1c(C(=O)c2ccc(Cl)cc2)c2ccc(OC(F)(F)F)cc2n1Cc1cccc(O[C@@H](C(=O)O)C(C)C)c1						EC50 [6]: 7 nM; EC50 [7]: 5 nM; EC50 [8]: 9 nM; EC50 [9]: 6 nM
COc1ccc2c(-n3c(=O)n(Cc4cc(O[C@H](C)C(=O)O)ccc4Cl)c4cc(C(F)(F)F)ccc43)noc2c1	9.1	102	26	> 50000	> 50000	
CN(CCOc1ccc(C[C@H](OCC(F)(F)F)C(=O)O)cc1)c1nc2ccccc2o1						EC50 [6]: 1 nM; EC50 [7]: 1 nM; EC50 [8]: 2 nM; EC50 [9]: 1 nM
COc1ccc2c(-n3c(=O)n(Cc4cc([C@@]5(C)OC(=O)NC5=O)ccc4Cl)c4cc(C(F)(F)F)ccc43)noc2c1	7.7	17	28	> 50000	> 50000	
COc1ccc2c(-n3c(=O)n(Cc4ccc(Cl)c(O[C@H](C)C(=O)O)c4)c4cc(C(F)(F)F)ccc43)noc2c1	4.1	103	28	> 50000	> 50000	
COc1ccc2c(-n3c(=O)n(-c4cccc([C@@]5(C)OC(=O)NC5=O)c4)c4cc(C(F)(F)F)ccc43)noc2c1	6930			> 50000	> 50000	
COc1ccc2c(-n3c(=O)n(Cc4ccc(Cl)c(O[C@@H](C)C(=O)O)c4)c4cc(C(F)(F)F)ccc43)noc2c1	66	3000	4	> 50000	> 50000	
Cc1ccc2c(-n3c(=O)n(Cc4ccc(Cl)c(O[C@H](C)C(=O)O)c4)c4cc(C(F)(F)F)ccc43)noc2c1	14.2	77.5	37	> 50000	> 50000	
Cc1c(C(=O)c2ccc(Cl)cc2)c2ccc(OC(F)(F)F)cc2n1Cc1cccc(O[C@H](C)C(=O)O)c1						EC50 [6]: 6 nM; EC50 [7]: 5 nM; EC50 [8]: > 50000 nM; EC50 [9]: 5 nM
COc1ccc2c(-n3c(=O)n(Cc4cccc(O[C@H](C)C(=O)O)c4)c4cc(C(F)(F)F)ccc43)noc2c1	924			> 50000	> 50000	
COc1ccc2c(-n3c(=O)n(Cc4cccc([C@@]5(C)OC(=O)NC5=O)c4)c4cc(C(F)(F)F)ccc43)noc2c1			45			
COc1ccc2c(-n3c(=O)n(Cc4ccccc4[C@@]4(C)OC(=O)NC4=O)c4cc(C(F)(F)F)ccc43)noc2c1	6630			> 50000	> 50000	
COc1ccc2c(-n3c(=O)n(Cc4ccc(Cl)c(O[C@H](C)C(=O)O)c4)c4cc(OC(F)(F)F)ccc43)noc2c1	3.2	11.4	39	> 50000	> 50000	
C[C@@H](Oc1cc(Cn2c(=O)n(Cc3ccc(Cl)cc3)c3ccc(C(F)(F)F)cc32)ccc1Cl)C(=O)O	4800	3000	17	> 50000	> 50000	
COc1ccc2c(-n3c(=O)n(Cc4ccc([C@@]5(C)OC(=O)NC5=O)cc4)c4cc(C(F)(F)F)ccc43)noc2c1	2180			> 50000	> 50000	
C[C@@H](Oc1cc(Cn2c(=O)n(-c3ccc(C(C)(C)C)cc3)c3ccc(C(F)(F)F)cc32)ccc1Cl)C(=O)O	161	135	15	> 50000	> 50000	EC50 [6]: 480 nM; EC50 [7]: 460 nM; EC50 [8]: > 50000 nM; EC50 [9]: 440 nM
CC[C@@H](Oc1cccc(Cn2c(=O)n(-c3noc4cc(OC)ccc34)c3ccc(C(F)(F)F)cc32)c1)C(=O)O	3660			> 50000	> 50000	
COc1ccc2c(-n3c(=O)n(Cc4cccc([C@@]5(C)OC(O)=NC5=O)c4)c4cc(C(F)(F)F)ccc43)noc2c1	93	237		> 50000	> 50000	
C[C@@H](Oc1cc(Cn2c(=O)n(-c3noc4cc(Cl)ccc34)c3ccc(C(F)(F)F)cc32)ccc1Cl)C(=O)O	68	200	32	> 50000	> 50000	EC50 [6]: > 50000 nM; EC50 [7]: 3240 nM; EC50 [8]: > 50000 nM; EC50 [9]: > 50000 nM
C[C@@H](Oc1cc(Cn2c(=O)n(-c3noc4ccc(Cl)cc34)c3ccc(C(F)(F)F)cc32)ccc1Cl)C(=O)O	35.4	120	36	> 50000	> 50000	
Cc1ccc2onc(-n3c(=O)n(Cc4ccc(Cl)c(O[C@H](C)C(=O)O)c4)c4cc(C(F)(F)F)ccc43)c2c1	11.2	3000	53	> 50000	> 50000	
C[C@@H](Oc1cc(Cn2c(=O)n(C(=O)c3ccc(Cl)cc3)c3ccc(C(F)(F)F)cc32)ccc1Cl)C(=O)O	255	489	21	> 50000	> 50000	
C[C@@H](Oc1cc(Cn2c(=O)n(-c3nc4ccc(Cl)cc4s3)c3ccc(C(F)(F)F)cc32)ccc1Cl)C(=O)O	1370			> 50000	> 50000	
COc1ccc2c(-n3c(=O)n(Cc4ccc(Cl)c(O[C@H](C)C(=O)O)c4)c4ccc(C(F)(F)F)cc43)noc2c1	2.3	83	43	> 50000	> 50000	
COc1ccc2c(-n3c(=O)n(Cc4cc(O[C@H](C)C(=O)O)ccc4Cl)c4ccccc43)noc2c1	13.7	51.1	50	> 50000	> 50000	AUC/dose (Rattus norvegicus [10]): 5 µM·kg·h/mg; clearance (Rattus norvegicus [11]): 7.3 mL/min/kg; half-life [12]: 6.9 h; bioavailability [13]: 97%; EC50 [6]: 11 nM; EC50 [7]: 8 nM; EC50 [8]: > 50000 nM; EC50 [9]: 11 nM; Activity (Mus musculus): 30%
COc1ccc2c(-n3c(=O)n(Cc4ccc(Cl)c(O[C@H](C)C(=O)O)c4)c4ccc(OC(F)(F)F)cc43)noc2c1	4.1	13.2	31	> 50000	> 50000	
